Most compounds without a hit are left out; they make up all but 5.6% or so of the library.
NR3A LBD binder = modulates the human NR3A ligand-binding domain | 340,000 compounds, 2.5% hits | AID 1259313 | NR3A LBD differential scanning fluorimetry, Tm shift; 0% = protein alone, 100% = glycine-bound protein | Tm shift relative to glycine control, % at 25 µM;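 active = melting temperature shift of at least 10% of the positive control shift, at one fixed dose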
CHOP inhibitor = inhibitors of CHOP induction in ER stress response; inhibition, % at 10 µM; 220,000 compounds, 3.8% hits; CHO-K1 CHOP-promoter luciferase, tunicamycin-induced, 15-18 h;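 active = compounds that reduced the stress-induced luciferase reporter signal by more than about 70% of percent inhibition, limit read from the data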
UPR CHOP act = apoptotic UPR (CHOP) activation; CHO-CHOP luciferase reporter, luminescence; percent of tunicamycin response over DMSO baseline; activation, % at 10 µM; 330,000 compounds, 0.34% hits;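 active = at 10 µM dose, activation of 40% or more, normalized to positive control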
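Dosing – one dose, 10 µM in 0.5% DMSO · System – CHO-CHOP cells, stable luciferase reporter of PERK-eIF2a-CHOP signalling · Input – 500 cells/well · Control set – tunicamycin 10 µg/mL final as positive, DMSO-only wells as negative · Timing – 6 h compound treatment, 37 °C · Measure – % activation vs tunicamycin · Technique – luminescence read with Steady-Glo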
UPR XBP1 act = activators of adaptive arm of unfolded protein response (XBP1) | CHO-XBP1 luciferase reporter, IRE1-XBP1 UPR activation, luminescence; percent of tunicamycin response, DMSO as zero | activation, % at 20 µM | 330,000 compounds, 0.33% hits | AID 463104;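 active = versus positive control, 20 µM dose yields 30% or more activation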
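incubation = overnight seeding at 37 °C, 6 h compound treatment at 37 °C | assay system = CHO-XBP1 cells stably carrying IRE1-XBP1-driven luciferase reporter | input = 1000 cells per well | detection = luciferase luminescence | dosing = single point, 20 µM final compound, 1% DMSO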
aDG glyco act = increases alpha dystroglycan glycosylation; Pro5-aDG cells, alpha-DG glycosylation AlphaScreen (IIH6); 0% Pro5, 100% B10-LARGE cell signal; activation, % at 10 µM; 360,000 compounds, 0.22% hits; AID 624168;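 active = activation of at least 8% versus controls, or a plate z-score of at least 8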;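 also: Pro5 are CHO cells carrying HIG-tagged alpha-DG that lacks glycosylation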
MPTP inh = permeability transition pore inhibition; isolated mouse mitochondria, Ca2+ swelling absorbance, 30 min; inhibition, % at 10 µM; 360,000 compounds, 1.4% hits; AID 602449;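 active = inhibition of 50% or more, scaled per plate between neutral and stimulator controls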
Rh123 counter = membrane potential counter-screen of mitochondrial pore inhibitors; shares compounds with MPTP inh; isolated mitochondria, Rhodamine 123 fluorescence; inhibition, % at 10 µM; 5,000 compounds, 78% hits; in the data active = inhibition above about 22%
MPTP abs DR = dose response confirmation of mitochondrial permeability transition pore inhibitors. shares compounds with MPTP inh. isolated mitochondria swelling, absorbance. IC50, µM. 780 compounds, 58% hits; in the data active = IC50 below about 20 µM
MPTP counter DR = counter-screen for mitochondrial permeability transition pore inhibitors, dose response; shares compounds with MPTP inh; IC50, µM; isolated mitochondria counterscreen, fluorescence read-out; 780 compounds, 49% hits; in the data active = IC50 below about 80 µM
Hits are given with their value; n = inactive; x = no result shown.

SMILES | NR3A LBD binder | CHOP inhibitor | UPR CHOP act | UPR XBP1 act | aDG glyco act | MPTP inh | Rh123 counter | others
CC(O)Cn1c(N2CCCC2)nc2c1c(=O)n(C)c(=O)n2C (stereo unspecified) | n | x | n | n | n | n | x
O=C(Nc1cccc(Cl)c1)c1cccc(Oc2ccc([N+](=O)[O-])cc2Cl)c1 | n | n | n | n | n | 86.0 | 96.7
CC(C)(C)c1ccc(-c2nnc(SCCC#N)n2C2CCCC2)cc1 | n | 72 | n | n | n | 69 | n | MPTP abs DR=n;MPTP counter DR=23
Cc1nnc(NC(=O)Nc2cccc(Cl)c2)s1 | n | n | n | n | n | n | x
Nc1c(C(=O)NCc2ccc3c(c2)OCO3)c2nc3ccccc3nc2n1CCCN1CCOCC1 | n | x | n | n | n | n | x
N#CC1=C(N)N2C(=C(C#N)C13CCCCC3)SC1CCCCC12O (stereo unspecified) | n | n | n | n | n | 66 | 72
COc1ccc(/C=C2/C(=O)N(c3nc4ccccc4s3)N=C2CSc2ccc(Cl)cc2)cc1 | n | n | n | n | n | 91.1 | 56.5
CNS(=O)(=O)c1cccc(C(=O)NCC(c2cccs2)N2CCOCC2)c1 (stereo unspecified) | n | x | n | n | n | n | x
COc1ccccc1NC(=S)NCCc1c[nH]c2ccccc12 | n | n | n | n | n | n | x
CC(C)CC(NC(N)=O)C(=O)NCCc1ccc(Cl)cc1 (stereo unspecified) | n | n | n | n | n | n | x
COC(=O)c1oc(-c2ccc(Cl)cc2)nc1C | n | n | n | n | n | n | x
COc1ccc(CC(=O)Nc2cccc(-c3csc(C)n3)c2)cc1 | n | n | n | n | n | 104 | n | MPTP abs DR=n;MPTP counter DR=n
CC1(C)C(=O)C=CC(=O)C(C)(C)C(=O)C=CC(=O)C(C)(C)C2=CC=C(O2)C(C)(C)C(=O)C=CC1=O | n | x | x | x | n | n | x
CC(=O)c1c(C)[nH]c(C(=O)OCC(=O)c2ccc(C)s2)c1C | n | x | n | n | n | n | x
COc1ccc(NC(=O)COC(=O)CNC(=O)c2cccs2)cc1Cl | n | x | n | n | n | n | x
O=C(Cc1cc(=O)[nH][nH]1)N/N=C/c1cccc2ccccc12 | n | n | n | n | n | n | x
O=S(=O)(c1ccc(NC(=S)NN=Cc2ccccc2O)cc1)N1CCCCC1 | n | x | x | x | n | 98.9 | 81.3
O=C(NC1CCCCC1)c1sc(=S)n2c1[nH]c(=O)c1ccccc12 | n | n | n | n | n | 90 | 92
CCCCNC(=O)c1sc(=S)n2c1[nH]c(=O)c1ccccc12 | n | n | n | n | n | 96 | 80
CCCC(=O)N1CCN(c2ccc(NC(=S)NC(=O)c3cccc(C)c3)cc2)CC1 | n | n | n | n | n | 77 | 56
Cc1ccc(NC(=S)/C(C#N)=C2/Nc3ccccc3S2)cc1 | x | x | x | x | n | 65 | 39
O=C(Nc1ccccc1Cl)c1ccccc1Cc1ccccc1 | n | n | n | n | n | n | x
O=C1C2ON(c3ccccc3)C(c3ccncc3)C2C(=O)N1c1ccc(Br)cc1 (stereo unspecified) | n | n | n | n | n | 69 | 22
CC(=O)Nc1ccc(S(=O)(=O)Nc2ccc3nc(C)sc3c2)cc1 | n | x | n | n | n | 59 | 83
C#CCOC(=O)CCCC(=O)NCCCCCCCC | n | n | n | n | n | n | x
SMILES | NR3A LBD binder | CHOP inhibitor | UPR CHOP act | UPR XBP1 act | aDG glyco act | MPTP inh | Rh123 counter | others
O=C(CN1CCN(C(=O)CNC(=O)c2ccc3c(c2)OCO3)CC1)Nc1cccc(F)c1 | n | x | n | n | n | n | x
Cc1ccc(CN2CCN(C(=O)C3CCCO3)CC2)cc1 (stereo unspecified) | n | n | n | n | n | n | x
CCOc1cc(NC(=O)c2ccco2)c(OCC)cc1NC(=O)c1ccco1 | n | x | n | n | n | n | x
S=C(Nc1ccc(Br)cc1)Nc1ccc2c(c1)OCCO2 | n | x | n | n | n | 80.8 | 106.2
CCc1nn2cc(C(=O)c3cc(Cl)ccc3O)cnc2c1-c1ccc(F)cc1 | 26.7 | n | n | n | n | 100.2 | 93.0
Cc1cc(Nc2ccccc2C(=O)O)n2ncnc2n1 | x | x | x | x | n | n | x
COc1ccc(NC(=O)CN(C)C(=O)CCCNC(=O)c2ccc(Cl)cc2)cc1 | n | x | n | n | n | n | x
CCOc1cc(CNCCCN2CCOCC2)cc(Br)c1OCc1ccccc1Cl | n | n | n | n | n | 100 | n
COc1cc(/C=N/Nc2ccc(S(N)(=O)=O)cc2[N+](=O)[O-])cc(OC)c1O | n | n | n | n | n | n | x
CCOc1ccc(N(CC(=O)Nc2ccc(OC)cc2)C2=NC3CS(=O)(=O)CC3S2)cc1 (stereo unspecified) | n | x | n | n | n | n | x
Clc1ccc(-n2nnnc2-c2cnc3ccc(Cl)cc3c2-c2ccccc2)cc1 | n | n | n | n | n | n | x
O=S(=O)(N/N=C1/CC(c2ccccc2)Oc2ccccc21)c1ccc(Br)cc1 (stereo unspecified) | 21 | 94 | n | n | n | 76 | 85
CC(=O)c1ccc(N(C(=O)CNC(=O)c2ccco2)C(C(=O)NC2CCCC2)c2ccncc2)cc1 (stereo unspecified) | n | x | n | n | n | n | x
CCn1c(COc2cccc(C)c2C)nnc1SCC(=O)N1CCN(c2ccc(OC)cc2)CC1 | n | n | n | n | n | 60 | 43
N#CC1=C(N)NC(SCc2ccc(Br)cc2)=C(C#N)C12CCCCC2 | 11 | 93 | n | n | n | 92 | 79
Cc1cccc(C(=O)N2CCCC(N3CCN(c4ccc(F)cc4)CC3)C2)n1 (stereo unspecified) | n | x | n | n | n | n | x
O=C(Nc1csc([N+](=O)[O-])c1)Nc1ccccc1Cl | 39.1 | n | n | n | n | 88.8 | 80.5
CN(c1ccccc1)S(=O)(=O)c1cccc(NC(=O)c2ccc(Cl)c([N+](=O)[O-])c2)c1 | n | x | n | n | n | 95 | 84
O=S(=O)(Nc1cc2nc3ccccc3nc2n1Cc1ccccc1)c1ccc(Cl)cc1 | 12 | 93 | x | x | n | 58 | 36

Screening data as filed in PubChem.
